Test results from ChEMBL document CHEMBL1158358, “Synthesis, antimicrobial and cytotoxic activities of some 5-arylidene-4-thioxo-thiazolidine-2-ones” (Eur J Med Chem, 2009).
Values after ≈ are worked out from the molar mass of the structure shown.

Assays:
Format in all cases: functional
[1] = test system: Mycolicibacterium smegmatis; experiment: Antimicrobial activity against Mycobacterium smegmatis UFPEDA 71 after 20 hrs by twofold serial dilution technique; details: UFPEDA 71, 20 h
Procedure, shortened: (§1)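 MIC was determined by twofold serial dilution. Bacteria were tested in plates at 10⁵ CFU/plate and read after 20 h. C. albicans was tested in tubes at 10³ CFU/tube and read after 48 h. All incubations were at 35 °C. Medium plus DMSO served as the negative control.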

Enterococcus faecalis [2] = experiment: Antimicrobial activity against multidrug-resistant Enterococcus faecalis H.C. 21944 isolate after 20 hrs by twofold serial dilution technique; details: H.C. 21944, 20 h
Procedure, shortened: (§2)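 Twofold serial dilution MIC in agar plates against Gram-positive strains and multidrug-resistant clinical isolates. Inoculum applied was 10⁵ CFU/plate. Plates with culture medium plus DMSO served as negative control. MIC was read after incubation at 35 °C for 20 h.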

NCI-H292 [3] = experiment: Cytotoxicity against human NCI-H292 cells at 1.25 ug/mL after 72 hrs by MTT assay; details: NCI-H292, 72 h, read-out: GI
Procedure, shortened: (§3)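 MTT antiproliferative assay. Cells were diluted to 10⁵ cells/mL in 96-well plates and preincubated for 24 h at 37 °C in humid 5% CO₂. Compounds or vincristine (reference) were then added. Formazan was dissolved and OD read at 540 nm, compared with medium-only control cells. Run in triplicate.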

HEp-2 [4] = experiment: Cytotoxicity against human Hep2 cells at 1.25 ug/mL after 72 hrs by MTT assay; details: HEp-2, 72 h, read-out: GI; procedure, shortened: as §3
Enterococcus faecalis [5] = experiment: Antimicrobial activity against Enterococcus faecalis UFPEDA 138 at 300 ug/disk after 24 hrs by disk diffusion method; details: UFPEDA 138, 24 h, read-out: IZ
Procedure, shortened: (§4)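 Preliminary screen by disk diffusion. Paper disks (6 mm) holding 300 µg of compound were placed on agar plates inoculated with a standardized microbial suspension. DMSO-only disks served as negative controls. A mean inhibition zone below 7 mm was scored as no sensitivity. Values are means, n = 3.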

HEp-2 [6] = experiment: Cytotoxicity against human Hep2 cells at 5 ug/mL after 72 hrs by MTT assay; details: HEp-2, 72 h, read-out: GI; procedure, shortened: as §3
Staphylococcus aureus [7] = experiment: Antimicrobial activity against Staphylococcus aureus UFPEDA 01 after 20 hrs by twofold serial dilution technique; details: UFPEDA 01, 20 h; procedure, shortened: as §2
HEp-2 [8] = experiment: Cytotoxicity against human Hep2 cells at 10 ug/mL after 72 hrs by MTT assay; details: HEp-2, 72 h, read-out: GI; procedure, shortened: as §3
Micrococcus luteus [9] = experiment: Antimicrobial activity against Micrococcus luteus UFPEDA 06 at 300 ug/disk after 24 hrs by disk diffusion method; details: UFPEDA 06, 24 h, read-out: IZ; procedure, shortened: as §4
Staphylococcus aureus [10] = experiment: Antimicrobial activity against multidrug-resistant Staphylococcus aureus H.C. 20981 isolate after 20 hrs by twofold serial dilution technique; details: H.C. 20981, 20 h; procedure, shortened: as §2
Escherichia coli = experiment: Antimicrobial activity against Escherichia coli UFPEDA 224 at 300 ug/disk after 24 hrs by disk diffusion method; details: UFPEDA 224, 24 h, read-out: IZ; procedure, shortened: as §4
[11] = test system: Mycolicibacterium smegmatis; experiment: Antimicrobial activity against Mycobacterium smegmatis UFPEDA 71 at 300 ug/disk after 24 hrs by disk diffusion method; details: UFPEDA 71, 24 h, read-out: IZ; procedure, shortened: as §4
Staphylococcus [12] = experiment: Antimicrobial activity against coagulase-negative Staphylococcus H.A.M. 278 isolate after 20 hrs by twofold serial dilution technique; details: H.A.M. 278, 20 h; procedure, shortened: as §1
Enterococcus faecalis [13] = experiment: Antimicrobial activity against multidrug-resistant Enterococcus faecalis H.C. 24708 isolate after 20 hrs by twofold serial dilution technique; details: H.C. 24708, 20 h; procedure, shortened: as §2
Enterococcus faecalis [14] = experiment: Antimicrobial activity against Enterococcus faecalis UFPEDA 138 after 20 hrs by twofold serial dilution technique; details: UFPEDA 138, 20 h; procedure, shortened: as §1
Staphylococcus [15] = experiment: Antimicrobial activity against coagulase-negative Staphylococcus H.A.M. 338 isolate after 20 hrs by twofold serial dilution technique; details: H.A.M. 338, 20 h; procedure, shortened: as §1
Bacillus subtilis [16] = experiment: Antimicrobial activity against Bacillus subtilis UFPEDA 16 after 20 hrs by twofold serial dilution technique; details: UFPEDA 16, 20 h; procedure, shortened: as §1
Candida albicans [17] = experiment: Antimicrobial activity against Candida albicans UFPEDA 1007 after 48 hrs by twofold serial dilution technique; details: UFPEDA 1007, 48 h; procedure, shortened: as §1
NCI-H292 [18] = experiment: Cytotoxicity against human NCI-H292 cells at 10 ug/mL after 72 hrs by MTT assay; details: NCI-H292, 72 h, read-out: GI; procedure, shortened: as §3
Bacillus subtilis [19] = experiment: Antimicrobial activity against Bacillus subtilis UFPEDA 16 at 300 ug/disk after 24 hrs by disk diffusion method; details: UFPEDA 16, 24 h, read-out: IZ; procedure, shortened: as §4
Serratia marcescens = experiment: Antimicrobial activity against Serratia marcescens UFPEDA 398 at 300 ug/disk after 24 hrs by disk diffusion method; details: UFPEDA 398, 24 h, read-out: IZ; procedure, shortened: as §4
Candida albicans [20] = experiment: Antimicrobial activity against Candida albicans UFPEDA 1007 at 300 ug/disk after 48 hrs by disk diffusion method; details: UFPEDA 1007, 48 h, read-out: IZ; procedure, shortened: as §4
NCI-H292 [21] = experiment: Cytotoxicity against human NCI-H292 cells at 2.5 ug/mL after 72 hrs by MTT assay; details: NCI-H292, 72 h, read-out: GI; procedure, shortened: as §3
Staphylococcus aureus [22] = experiment: Antimicrobial activity against multidrug-resistant Staphylococcus aureus H.C. 20905 isolate after 20 hrs by twofold serial dilution technique; details: H.C. 20905, 20 h; procedure, shortened: as §2
Enterococcus faecalis [23] = experiment: Antimicrobial activity against multidrug-resistant Enterococcus faecalis H.C. 24962 isolate after 20 hrs by twofold serial dilution technique; details: H.C. 24962, 20 h; procedure, shortened: as §2
NCI-H292 [24] = experiment: Cytotoxicity against human NCI-H292 cells at 5 ug/mL after 72 hrs by MTT assay; details: NCI-H292, 72 h, read-out: GI; procedure, shortened: as §3
Micrococcus luteus [25] = experiment: Antimicrobial activity against Micrococcus luteus UFPEDA 06 after 20 hrs by twofold serial dilution technique; details: UFPEDA 06, 20 h; procedure, shortened: as §1
Staphylococcus aureus [26] = experiment: Antimicrobial activity against multidrug-resistant Staphylococcus aureus H.C. 20489 isolate after 20 hrs by twofold serial dilution technique; details: H.C. 20489, 20 h; procedure, shortened: as §2
Pseudomonas aeruginosa = experiment: Antimicrobial activity against Pseudomonas aeruginosa UFPEDA 39 at 300 ug/disk after 24 hrs by disk diffusion method; details: UFPEDA 39, 24 h, read-out: IZ; procedure, shortened: as §4
Staphylococcus aureus [27] = experiment: Antimicrobial activity against Staphylococcus aureus UFPEDA 01 at 300 ug/disk after 24 hrs by disk diffusion method; details: UFPEDA 01, 24 h, read-out: IZ; procedure, shortened: as §4
Enterococcus faecalis [28] = experiment: Antimicrobial activity against multidrug-resistant Enterococcus faecalis H.C. 21752 isolate after 20 hrs by twofold serial dilution technique; details: H.C. 21752, 20 h; procedure, shortened: as §2
Staphylococcus aureus [29] = experiment: Antimicrobial activity against multidrug-resistant Staphylococcus aureus H.C. 21036 isolate after 20 hrs by twofold serial dilution technique; details: H.C. 21036, 20 h; procedure, shortened: as §2
Staphylococcus aureus [30] = experiment: Antimicrobial activity against multidrug-resistant Staphylococcus aureus H.C. 20794 isolate after 20 hrs by twofold serial dilution technique; details: H.C. 20794, 20 h; procedure, shortened: as §2
HEp-2 [31] = experiment: Cytotoxicity against human Hep2 cells at 2.5 ug/mL after 72 hrs by MTT assay; details: HEp-2, 72 h, read-out: GI; procedure, shortened: as §3
Staphylococcus aureus [32] = experiment: Antimicrobial activity against multidrug-resistant Staphylococcus aureus H.C. 21141 isolate after 20 hrs by twofold serial dilution technique; details: H.C. 21141, 20 h; procedure, shortened: as §2

O=C1NC(=S)/C(=C/c2ccc(Cl)c(Cl)c2)S1
MIC [1]: 32 µg/mL (≈ 110 µM) | MIC (Enterococcus faecalis [2]): 4 µg/mL (≈ 13.8 µM) | inhibition of growth at 1.25 µg/mL (NCI-H292 [3]): 9.18% | inhibition of growth at 1.25 µg/mL (HEp-2 [4]): -5.45% | zone of inhibition at 300 µg/disc (Enterococcus faecalis [5]): 20 mm | inhibition of growth at 5 µg/mL (HEp-2 [6]): 11% | MIC (Staphylococcus aureus [7]): 4 µg/mL (≈ 13.8 µM) | inhibition of growth at 10 µg/mL (HEp-2 [8]): 16.4% | zone of inhibition at 300 µg/disc (Micrococcus luteus [9]): 27 mm | MIC (Staphylococcus aureus [10]): 2 µg/mL (≈ 6.89 µM) | zone of inhibition at 300 µg/disc (Escherichia coli): < 7 mm | zone of inhibition at 300 µg/disc [11]: 20 mm | MIC (Staphylococcus [12]): 4 µg/mL (≈ 13.8 µM) | MIC (Enterococcus faecalis [13]): 16 µg/mL (≈ 55.1 µM) | MIC (Enterococcus faecalis [14]): 8 µg/mL (≈ 27.6 µM) | MIC (Staphylococcus [15]): 2 µg/mL (≈ 6.89 µM) | MIC (Bacillus subtilis [16]): 4 µg/mL (≈ 13.8 µM) | MIC (Candida albicans [17]): 32 µg/mL (≈ 110 µM) | inhibition of growth at 10 µg/mL (NCI-H292 [18]): 43.3% | zone of inhibition at 300 µg/disc (Bacillus subtilis [19]): 27 mm | zone of inhibition at 300 µg/disc (Serratia marcescens): < 7 mm | zone of inhibition at 300 µg/disc (Candida albicans [20]): 14 mm | inhibition of growth at 2.5 µg/mL (NCI-H292 [21]): 19.4% | MIC (Staphylococcus aureus [22]): 4 µg/mL (≈ 13.8 µM) | MIC (Enterococcus faecalis [23]): 16 µg/mL (≈ 55.1 µM) | inhibition of growth at 5 µg/mL (NCI-H292 [24]): 35.8% | MIC (Micrococcus luteus [25]): 4 µg/mL (≈ 13.8 µM) | MIC (Staphylococcus aureus [26]): 2 µg/mL (≈ 6.89 µM) | zone of inhibition at 300 µg/disc (Pseudomonas aeruginosa): < 7 mm | zone of inhibition at 300 µg/disc (Staphylococcus aureus [27]): 25 mm | MIC (Enterococcus faecalis [28]): 8 µg/mL (≈ 27.6 µM) | MIC (Staphylococcus aureus [29]): 4 µg/mL (≈ 13.8 µM) | MIC (Staphylococcus aureus [30]): 2 µg/mL (≈ 6.89 µM) | inhibition of growth at 2.5 µg/mL (HEp-2 [31]): 5.03% | MIC (Staphylococcus aureus [32]): 2 µg/mL (≈ 6.89 µM)
